From ChEMBL document CHEMBL3045005, “Synthesis and biological evaluation of new analogues of the active fungal metabolites N-(2-methyl-3-oxodecanoyl)-2-pyrroline and N-(2-methyl-3-oxodec-8-enoyl)-2-pyrroline (II)” (2000)
Activity calls are given as the source filed them. The rule behind the calls is not given here.

Legend:
[1] = test system: Fusarium culmorum; test: Fungicidal activity against Fusarium culmorum CCM 172 assessed as inhibition of radial mycelial growth at 2.5 ug/mL after 4 days; type: functional; conditions: CCM 172, 96 h, read-out: GI
In short: (§1)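 Benomyl added to PDA at 2.5 µg/mL; acetone-only PDA plates served as controls. Plates were inoculated with spores from seven-day-old PDA cultures of each fungus and incubated at 28 °C for 4 days. Radial mycelial growth was measured and % inhibition was calculated against control-plate growth. Three independent determinations; means ± SD; ANOVA with LSD test.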

[2] = test system: Fusarium oxysporum f. sp. gladioli; test: Fungicidal activity against Fusarium oxysporum f. sp. gladioli CCM 233 assessed as inhibition of radial mycelial growth at 2.5 ug/mL after 4 days; type: functional; conditions: CCM 233, 96 h, read-out: GI; in short: as §1
[3] = test system: Fusarium oxysporum f. sp. niveum; test: Fungicidal activity against Fusarium oxysporum f. sp. niveum CCM 259 assessed as inhibition of radial mycelial growth at 2.5 ug/mL after 4 days; type: functional; conditions: CCM 259, 96 h, read-out: GI; in short: as §1
[4] = test system: Geotrichum candidum; test: Fungicidal activity against Galactomyces geotrichum CCM 245 assessed as inhibition of radial mycelial growth at 2.5 ug/mL after 4 days; type: functional; conditions: CCM 245, 96 h, read-out: GI; in short: as §1
[5] = test system: Colletotrichum gloeosporioides; test: Fungicidal activity against Colletotrichum gloeosporioides CECT 2859 assessed as inhibition of radial mycelial growth at 2.5 ug/mL after 4 days; type: functional; conditions: CECT 2859, 96 h, read-out: GI; in short: as §1
[6] = test system: Colletotrichum coccodes; test: Fungicidal activity against Colletotrichum coccodes CCM 327 assessed as inhibition of radial mycelial growth at 2.5 ug/mL after 4 days; type: functional; conditions: CCM 327, 96 h, read-out: GI; in short: as §1
[7] = test system: Trichothecium roseum; test: Fungicidal activity against Trichothecium roseum CECT 2410 assessed as inhibition of radial mycelial growth at 2.5 ug/mL after 4 days; type: functional; conditions: CECT 2410, 96 h, read-out: GI; in short: as §1
[8] = test system: Alternaria alternata; test: Fungicidal activity against Alternaria tenuis CECT 2662 assessed as inhibition of radial mycelial growth at 2.5 ug/mL after 4 days; type: functional; conditions: CECT 2662, 96 h, read-out: GI; in short: as §1
[9] = test system: Verticillium dahliae; test: Fungicidal activity against Verticillium dahliae CCM 269 assessed as inhibition of radial mycelial growth at 2.5 ug/mL after 6 days; type: functional; conditions: CCM 269, 144 h, read-out: GI
In short: as §1, with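 “cultures” for “cultures of each fungus”, “6” for “4”, “relative to control plates.” for “against control-plate growth.”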

[10] = test system: Phytophthora citrophthora; test: Fungicidal activity against Phytophthora citrophthora assessed as inhibition of radial mycelial growth at 2.5 ug/mL after 4 days; type: functional; conditions: 96 h, read-out: GI; in short: as §1
[11] = test system: Trichoderma viride; test: Fungicidal activity against Hypocrea rufa CECT 2423 assessed as inhibition of radial mycelial growth at 2.5 ug/mL after 4 days; type: functional; conditions: CECT 2423, 96 h, read-out: GI; in short: as §1
[12] = test system: Penicillium italicum; test: Fungicidal activity against Penicillium italicum CECT 2294 assessed as inhibition of radial mycelial growth at 2.5 ug/mL after 4 days; type: functional; conditions: CECT 2294, 96 h, read-out: GI; in short: as §1
[13] = test system: Aspergillus parasiticus; test: Fungicidal activity against Aspergillus parasiticus CECT 2681 assessed as inhibition of radial mycelial growth at 2.5 ug/mL after 4 days; type: functional; conditions: CECT 2681, 96 h, read-out: GI; in short: as §1
[14] = test system: Aspergillus parasiticus; test: Fungicidal activity against Aspergillus parasiticus CECT 2681 assessed as inhibition of radial mycelial growth at 100 ug/mL after 4 days; type: functional; conditions: CECT 2681, 96 h, read-out: GI
In short: (§2)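 Compounds in acetone incorporated into PDA at 100 µg/mL. Acetone-only plates were the negative control, and benomyl at 2.5 µg/mL was the positive control. Plates were inoculated with spores from 7-day-old PDA cultures and incubated at 28 °C for 4 days (6 days for R. necatrix and V. dahliae). Radial mycelial growth was measured and % inhibition calculated against the control. Triplicate determinations, mean ± SD, ANOVA/LSD.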

[15] = test system: Trichoderma viride; test: Fungicidal activity against Hypocrea rufa CECT 2423 assessed as inhibition of radial mycelial growth at 100 ug/mL after 4 days; type: functional; conditions: CECT 2423, 96 h, read-out: GI; in short: as §2
[16] = test system: Penicillium italicum; test: Fungicidal activity against Penicillium italicum CECT 2294 assessed as inhibition of radial mycelial growth at 100 ug/mL after 4 days; type: functional; conditions: CECT 2294, 96 h, read-out: GI; in short: as §2
[17] = test system: Oncopeltus fasciatus; test: Insecticidal activity against Oncopeltus fasciatus third-instar nymphs reared on diet based on sunflower seeds assessed as insect mortality at 7.5 ug/cm2 relative to untreated control; type: functional
[18] = test system: Oncopeltus fasciatus; test: Insecticidal activity against Oncopeltus fasciatus third-instar nymphs reared on diet based on sunflower seeds assessed as insect mortality at 5 ug/cm2 relative to untreated control; type: functional
[19] = test system: Verticillium dahliae; test: Fungicidal activity against Verticillium dahliae CCM 269 assessed as inhibition of radial mycelial growth at 100 ug/mL after 6 days; type: functional; conditions: CCM 269, 144 h, read-out: GI; in short: as §2
[20] = test system: Alternaria alternata; test: Fungicidal activity against Alternaria tenuis CECT 2662 assessed as inhibition of radial mycelial growth at 100 ug/mL after 4 days; type: functional; conditions: CECT 2662, 96 h, read-out: GI; in short: as §2
[21] = test system: Trichothecium roseum; test: Fungicidal activity against Trichothecium roseum CECT 2410 assessed as inhibition of radial mycelial growth at 100 ug/mL after 4 days; type: functional; conditions: CECT 2410, 96 h, read-out: GI; in short: as §2
[22] = test system: Colletotrichum coccodes; test: Fungicidal activity against Colletotrichum coccodes CCM 327 assessed as inhibition of radial mycelial growth at 100 ug/mL after 4 days; type: functional; conditions: CCM 327, 96 h, read-out: GI; in short: as §2
[23] = test system: Colletotrichum gloeosporioides; test: Fungicidal activity against Colletotrichum gloeosporioides CECT 2859 assessed as inhibition of radial mycelial growth at 100 ug/mL after 4 days; type: functional; conditions: CECT 2859, 96 h, read-out: GI; in short: as §2
[24] = test system: Geotrichum candidum; test: Fungicidal activity against Galactomyces geotrichum CCM 245 assessed as inhibition of radial mycelial growth at 100 ug/mL after 4 days; type: functional; conditions: CCM 245, 96 h, read-out: GI; in short: as §2
[25] = test system: Fusarium oxysporum f. sp. niveum; test: Fungicidal activity against Fusarium oxysporum f. sp. niveum CCM 259 assessed as inhibition of radial mycelial growth at 100 ug/mL after 4 days; type: functional; conditions: CCM 259, 96 h, read-out: GI; in short: as §2
[26] = test system: Fusarium oxysporum f. sp. gladioli; test: Fungicidal activity against Fusarium oxysporum f. sp. gladioli CCM 233 assessed as inhibition of radial mycelial growth at 100 ug/mL after 4 days; type: functional; conditions: CCM 233, 96 h, read-out: GI; in short: as §2
[27] = test system: Fusarium culmorum; test: Fungicidal activity against Fusarium culmorum CCM 172 assessed as inhibition of radial mycelial growth at 100 ug/mL after 4 days; type: functional; conditions: CCM 172, 96 h, read-out: GI; in short: as §2
[28] = test system: Oncopeltus fasciatus; test: Insecticidal activity against Oncopeltus fasciatus third-instar nymphs reared on diet based on sunflower seeds assessed as insect mortality at 5 to 10 ug/cm2 relative to untreated control; type: functional, organism-based
[29] = test system: Oncopeltus fasciatus; test: Insecticidal activity against Oncopeltus fasciatus third-instar nymphs reared on diet based on sunflower seeds assessed as insect mortality at 10 ug/cm2 relative to untreated control; type: functional

Compound | inhibition of growth at 100 µg/mL [14] | inhibition of growth at 100 µg/mL [15] | inhibition of growth at 100 µg/mL [16] | inhibition of growth at 100 µg/mL [19] | inhibition of growth at 100 µg/mL [20] | inhibition of growth at 100 µg/mL [21] | inhibition of growth at 100 µg/mL [22] | inhibition of growth at 100 µg/mL [23] | inhibition of growth at 100 µg/mL [24] | inhibition of growth at 100 µg/mL [25] | inhibition of growth at 100 µg/mL [26] | inhibition of growth at 100 µg/mL [27] | Activity [28] | also measured
CCCCNC(=O)n1c(NC(=O)OC)nc2ccccc21 [BENOMYL] |  |  |  |  |  |  |  |  |  |  |  |  |  | inhibition of growth at 2.5 µg/mL [1]: 87%; inhibition of growth at 2.5 µg/mL [2]: 11.1%; inhibition of growth at 2.5 µg/mL [3]: 100%; inhibition of growth at 2.5 µg/mL [4]: 0%; inhibition of growth at 2.5 µg/mL [5]: 100%; inhibition of growth at 2.5 µg/mL [6]: 100%; inhibition of growth at 2.5 µg/mL [7]: 100%; inhibition of growth at 2.5 µg/mL [8]: 0%; inhibition of growth at 2.5 µg/mL [9]: 100%; inhibition of growth at 2.5 µg/mL [10]: 100%; inhibition of growth at 2.5 µg/mL [11]: 100%; inhibition of growth at 2.5 µg/mL [12]: 100%; inhibition of growth at 2.5 µg/mL [13]: 100%
CCCCCCCC(=O)N1CC=CC1 | 19.3% | 38% | 31.2% | 39.6% | 51.4% | 34.3% | 76.7% | 35.4% | 0% | 30.5% | 38.5% | 24.5% |  | mortality at 7.5 µg/cm2 [17]: 100%; mortality at 5 µg/cm2 [18]: 20%
CCCCCCCC(=O)C(C)C(=O)N1CCCC1=O (stereo not drawn) | 31.7% | 21.1% | 8.6% | 56.2% | 47.5% | 49.5% | 52% | 35.6% | 24.4% | 21% | 26.8% | 18.1% | inactive | 
CCCCCCCC(O)C(C)C(=O)N1CCCC1=O (stereo not drawn) | 31.5% | 38% | 33.3% | 45.9% | 38.1% | 19.6% | 69% | 36.6% | 0% | 33.3% | 36.5% | 24.3% | inactive | 
CCCCCCCC(=O)CC(=O)N1CCCC1=O | 21.3% | 22% | 26.4% | 49.8% | 30.2% | 0% | 48.3% | 34.5% | 0% | 27.6% | 35.5% | 8.2% | inactive | 
CC1=C(C2CC2)OC2CCCN2C1=O (stereo not drawn) | 11.3% | 0% | 23.6% | 65.4% | 23.9% | 0% | 37.8% | 11.8% | 0% | 26.2% | 24.1% | 38.9% | inactive | 
CC(C(=O)C(C)c1cccc(Oc2ccccc2)c1)C(=O)N1CCCC1 (stereo not drawn) | 27.9% | 30.7% | 22.2% | 19% | 39.5% | 46.6% | 37.6% | 41.4% | 12.3% | 17.4% | 23.1% | 23.5% | inactive | 
CCCCCCCC(=C1C(=O)OC(C)(C)OC1=O)N1CC=CC1 | 39.3% | 54% | 29.9% | 13.9% | 21.1% | 38.6% | 18.8% | 29.9% | 23.9% | 28% | 26% | 39.7% |  | mortality at 10 µg/cm2 [29]: 40%
CC(C(=O)C(C)(C)C(=O)N1CCCC1)c1cccc(Oc2ccccc2)c1 (stereo not drawn) | 37.9% | 38.7% | 17.8% | 22.7% | 55.2% | 53.2% | 55.7% | 62.2% | 11.7% | 36.9% | 34.8% | 16.3% | inactive | 
